# Rows were chosen to be rich in hits. Some 9.6% of all compounds tested hit in one or more screens of this group.
# Ba/F3 V617F tox – reduced viability of JAK2V617F-dependent Ba/F3 cells, primary screen, JAK2V617F inhibitor project, cell-based, Ba/F3 EpoR-JAK2V617F, luminescence | ATP luminescence | 220,000 tested, 1.1% active | inhibition, % at 5.6 µM;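 active means inhibition above the campaign mean plus 3 SD over all tested compounds, cut at about 24% in these data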;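 further: cytokine-independent growth of Ba/F3 cells driven by EpoR plus mutant JAK2; 0% = DMSO-treated cells and 100% = JAK inhibitor I control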
# APP transl inh – inhibitors of APP translation via 5'UTR reporter, primary screen, APP 5'UTR luciferase, SH-SY5Y cells; inhibition, % at 2 µM; SH-SY5Y APP 5'UTR-luciferase reporter, luminescence; 190,000 tested, 0.82% active;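 active means inhibition above a set limit, derived from the sample mean plus 3 SD, cut at about 45% in these data; inconclusive means one replicate passes the limit while the other fails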
# Lmaj promast – Leishmania major promastigote growth inhibition, primary screen; Leishmania major promastigotes, resazurin fluorescence viability; inhibition, % at 10 µM; 200,000 tested, 9% active; AID 1063, 2008; in the data active means inhibition above about 50%;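 further: promastigotes grown with compound for 44 hours at 28 °C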
# MT stabilizer – microtubule stabilizers in HeLa cells, primary screen, imaging, high-content imaging | % tubulin-high responders, % at 10 µM | HeLa tubulin immunostaining HCS, 24 h; share of cells brighter than vehicle mean+2SD | 200,000 tested, 0.83% active;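 active means plate Z-score above 3 for both tubulin-high and condensed-nucleus cell shares, with cell loss under 80%, at 10 µM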;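 further: anti alpha tubulin signal scored within the nucleus-defined area of each cell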
# BaF3 tox – parental Ba/F3 cell viability inhibition, counter-screen for JAK2V617F inhibitor project, murine pro-B, CellTiter-Glo luminescence; CellTiter-Glo ATP luminescence; inhibition, % at 5.6 µM; 220,000 tested, 1.1% active; AID 1486, 2009;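 active means inhibition above a per-campaign cutoff, the mean inhibition of all tested compounds plus 3 SD, cut at about 27% in these data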;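 further: 0% = DMSO wells and 100% = JAK Inhibitor I control wells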
# b-catenin transl – modulators of beta-catenin nuclear translocation, primary screen, imaging, HeLa cells, immunofluorescence, high-content. 190,000 tested, 0.3% active. nuclear translocation activity, % at 5 µM. AID 1665, 2009;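 active means nuclear translocation activity above 50% at 5 µM, with a well cell count of 50 or more; inconclusive means wells under 50 cells across six images, flagged as toxic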;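 further: per-cell ratio of nuclear to cytoplasmic median beta-catenin stain intensity; plate controls were DMSO negative control for no effect and GSK-3 inhibitor IX positive control for full effect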
#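 test system = HeLa cells, endogenous beta-catenin | dosing = single 5 µM dose plus 0.02–20 µM confirmation series | times = compound treatment 24 h, 37°C, 5% CO2 | technique = beta-catenin immunofluorescence imaging with DAPI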
# L major 1uM – Leishmania major promastigote growth inhibition, confirmation, 1 µM repeat of primary hits | 1,100 tested, 13% active | AID 1258, 2008 | shares compounds with Lmaj promast | L. major promastigote growth, resazurin fluorescence, 48 h | inhibition, % at 1 µM;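 active means inhibition above about 50% in both repeat tests, limit read from the data; inconclusive means one repeat under the set limit, the other over it; inactive means both repeats under the set limit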
# * marks the source's active call; other numbers are inactive results; u = inconclusive; x = no result given; ! = a repeat was not active.
SMILES,Ba/F3 V617F tox,APP transl inh,Lmaj promast,MT stabilizer,BaF3 tox,b-catenin transl,L major 1uM
Nn1c(-c2ccccc2Cl)nnc1-c1ccccc1Cl,1,-29,76*,2,-1,-1,-24
CCc1ccc2[nH]c(=O)c(CN(CCCN3CCOCC3)C(=O)Nc3ccc(Cl)cc3)cc2c1,2,-7,79*,3,-2,-8,-21
O=C(Nc1cccc([N+](=O)[O-])c1)c1ccc2ccccc2c1O,-3,x,x,x,-1,-1,x
O=C(CSC1=NCCN1)NC12CC3CC(CC(C3)C1)C2,-3,4,100*,1,-3,-6,-5
O=C(O)CCC(=O)Nc1ccc(N2CCCCCC2)cc1,-1,0,97*,4,4,1,94*
COc1ccc(C2c3c(ccc4ccccc34)Oc3ncn4nc(-c5ccco5)nc4c32)cc1 (configuration not stated),-2,-15,31,2,-2,-1,x
C=CCSC(=C(C#N)C#N)c1cc2c([nH]1)CCCC2,-4,-16,100*,6,-6,-1,30
O=C(CN1CCCC1)Nc1ccc2c(c1)CCC2,3,-17,-1,11,9,-1,x
OC(c1cc(C(F)(F)F)nc2c(Cl)cc(Cl)cc12)C1CCCCN1 (configuration not stated),3,x,x,x,0,-3,x
N#Cc1c(NC(=O)C2CC(c3c(F)cccc3Cl)=NO2)sc2c1CCC2 (configuration not stated),-1,4,64*,1,0,-2,-10
O=C(CNC(=O)Cc1ccc(Cl)cc1)NCc1ccco1,-2,-24,-5,1,5,-2,x
Nc1ccccc1Nc1ccccc1,-5,6,99*,1,3,16,-16
Cc1nnc(NC(=O)CSc2nc(N)c(NC(=O)c3cccs3)c(=O)[nH]2)s1,4,x,x,x,2,2,x
CCOc1ccc(C(=O)N/N=C(/C)C2C(=O)c3ccccc3C2=O)cc1,-4,-7,-13,5,3,2,x
O=C(CNS(=O)(=O)c1ccccc1)NCC(=O)OCc1ccc(C(=O)c2ccccc2)cc1,0,5,13,2,4,-6,x
COc1ccc(CN2CN(S(=O)(=O)c3ccccc3)c3nc4ccccc4nc32)cc1,-4,x,x,x,2,0,x
Cc1ccc2c(c1)C(=O)C(=O)N2CCCOc1ccccc1C,-2,-53,19,4,7,0,x
CCC(CC)NCC(O)COc1ccc(Br)cc1 (configuration not stated),3,-8,66*,6,2,0,6
Cc1cc(C)c(C(=O)CSC2=NC(N)=C(C#N)C3(CCCCC3)C2C(N)=O)cc1C (configuration not stated),-2,4,64*,1,4,x,-15
CC(C)Cn1c(N)c(C(=O)CSc2ccccc2)c(=O)n(C)c1=O,7,1,51*,3,14,x,-5
CCN=C1SC(CC(N)=O)C(=O)N1CC (configuration not stated),-1,11,-5,3,7,0,x
Cc1cc(C)n2nc3nc4c(cc3c2n1)CCCC4,-2,-15,72*,4,2,-2,-20
COc1ccc(C2NCCn3cccc32)cc1 (configuration not stated),-4,-18,96*,4,0,3,-20
COc1cccc(COc2ccccc2C2Nc3ccc(Br)cc3C(=O)N2NC(=O)c2ccncc2)c1 (configuration not stated),0,-7,100*,3,6,-1,-20
CN(C)S(=O)(=O)c1cccc(N=c2scc(-c3ccc4c(c3)NC(=O)CO4)n2CC2CCCO2)c1 (configuration not stated),1,-11,96*,4,3,-1,-13
SMILES,Ba/F3 V617F tox,APP transl inh,Lmaj promast,MT stabilizer,BaF3 tox,b-catenin transl,L major 1uM
Cc1cccc(OC(=O)Cn2c(C(F)(F)F)nc3ccccc32)c1,2,-11,-10,3,4,-2,x
CCCN1CCN(C(=O)c2cn(CC(C)C)c(=O)c3cc(OC)c(OC)cc23)CC1,0,-12,5,1,2,-10,x
Cc1ccc2nc3cc([N+](=O)[O-])cc([N+](=O)[O-])c3cc2c1,1,62*,101*,54,7,4,100*
CC(C)(C)c1ccc(OCCNC(=O)c2ncn[nH]2)cc1,0,-10,70*,3,5,x,-7
CCCOP(=O)(OCCC)c1c([N+](=O)[O-])cc(C(F)(F)F)cc1[N+](=O)[O-],-3,-10,54*,4,5,x,1
Cc1cccc(Nc2nnc(SCC(=O)NC(=O)Nc3ccc4c(c3)OCCO4)s2)c1,-1,0,28,2,5,1,x
O=C1C2C3C=CC(CC3)C2C(=O)N1c1ccc2c(c1)OCO2 (configuration not stated),0,11,-7,5,2,-2,x
C=CCS(=O)(=O)c1nc2ccccc2s1,15,-14,101*,4,2,0,10
Cc1ccc(NC(=O)N2CCCN(Cc3ccc(F)cc3)C2)cc1C,-1,3,94*,6,7,-1,53*
CC(C)Cc1nc2ccccc2n1CCc1ccccc1,-1,-8,56*,3,1,-6,7
OC12CCCCC1C(c1ccc3c(c1)OCO3)N(Cc1ccccc1F)CC2 (configuration not stated),-3,14,60*,4,4,1,3
CC(=O)OC1C(N2CCCCC2)c2c(ccc(/C=C/C(=O)N3CCCCC3)c2O)OC1(C)C (configuration not stated),-5,-41,73*,3,-4,1,-22
O=C(O)CCCC(=O)N1N=C(c2ccccc2)CC1c1ccc2nccnc2c1 (configuration not stated),1,-19,-3,4,3,-2,x
O=C(NNc1c(Cl)cc(Cl)cc1Cl)C1CCC1,-1,13,-4,3,2,x,x
COc1cc(-c2c(C#N)c(N)nc(SCc3ccncc3)c2C#N)cc(OC)c1OC,1,-6,98*,3,6,-4,61*
Cc1cc(C)c(C)c(S(=O)(=O)N[C@@H](C)C(=O)OCC(N)=O)c1C,3,-83,-6,2,6,-2,x
Cc1ccc(NC(=O)Nc2sc(=S)n(C)c2C)cc1,-4,-6,59*,1,5,-2,-17
O=C(CN1CCCCCC1)NCc1ccccc1,1,6,0,5,4,-1,x

# Assay outcomes as filed in PubChem.
